Data published in ChEMBL document CHEMBL4359831, “Chemoproteomics of an Indole-Based Quinone Epoxide Identifies Druggable Vulnerabilities in Vancomycin-Resistant Staphylococcus aureus” (J Med Chem, 2019).
Values after ≈ are worked out from the molar mass of the structure shown. Active and inactive are the calls of the source. No cut-off for these calls is given here.

Tests used:
Staphylococcus aureus [1] = experiment: Binding affinity to soluble protein in Staphylococcus aureus ATCC 29213 cells after 1 hr by Rhodamine azide fluorescence dependent gel-based ABPP assay; type: functional, organism-based
How it was run: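 Live S. aureus cultures were treated with probe (10 μM, 1 h), then lysed and fractionated into soluble and membrane proteomes. Labelling was assessed by rhodamine-azide click and SDS-PAGE fluorescence.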

Staphylococcus aureus [2] = experiment: Antibacterial activity against Staphylococcus aureus ATCC 29213 after 16 to 18 hrs by CLSI M07-A10 protocol based dilution method; type: functional
How it was run: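 MIC against ATCC 29213 determined by a previously described protocol; values in μg/mL.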

Escherichia coli [3] = experiment: Binding affinity to membrane protein in Escherichia coli ATCC 25922 cell lysates after 1 hr by Rhodamine azide fluorescence dependent gel-based ABPP assay; type: functional; details: Lysate
Staphylococcus aureus [4] = experiment: Binding affinity to membrane protein in Staphylococcus aureus ATCC 29213 cell lysates after 1 hr by Rhodamine azide fluorescence dependent gel-based ABPP assay; type: functional; details: Lysate
How it was run: (§1)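 S. aureus soluble or fractionated membrane lysates were incubated 1 h with alkyne probe (0.01–100 μM), then Cu-catalysed click with rhodamine-azide. Proteomes were resolved by SDS-PAGE and visualised by in-gel fluorescence (gel-based ABPP).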

[5] = L-cysteine reactivity in pH 7.4 phosphate buffer at 100 uM preincubated for 1 hr followed by mono-bromobimane addition and measured after 30 mins by fluorescence based competition assay
Escherichia coli [6] = experiment: Binding affinity to soluble protein in Escherichia coli ATCC 25922 cell lysates after 1 hr by Rhodamine azide fluorescence dependent gel-based ABPP assay; type: functional; details: Lysate
Escherichia coli [7] = experiment: Binding affinity to soluble protein in Escherichia coli ATCC 25922 cells after 1 hr by Rhodamine azide fluorescence dependent gel-based ABPP assay; type: functional, organism-based
Staphylococcus aureus [8] = experiment: Binding affinity to soluble protein in Staphylococcus aureus ATCC 29213 cell lysates after 1 hr by Rhodamine azide fluorescence dependent gel-based ABPP assay; type: functional; details: Lysate; how it was run: as §1
Staphylococcus aureus [9] = experiment: Cysteine reactivity in iodoacetamide treated Staphylococcus aureus ATCC 29213 cell lysates at 10 uM incubated for 1 hr by Rhodamine azide fluorescence dependent gel-based competitive ABPP assay; type: subcellular; details: Cell lysate
How it was run: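 Fractionated S. aureus soluble and membrane lysates were pretreated with excess iodoacetamide (10 mM), then chased with probe (10 μM). Read-out was rhodamine-azide click and SDS-PAGE in-gel fluorescence.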

Staphylococcus aureus [10] = experiment: Binding affinity to Staphylococcus aureus ATCC 29213 C-terminal His6-tagged MarR_05815 C12A mutant expressed in Escherichia coli BL21(DE3) cells up to 100 uM incubated for 1 hr by Rhodamine azide fluorescence dependent gel-based ABPP assay
How it was run: (§2)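 Recombinant His-tagged protein purified from E. coli by Ni-NTA affinity chromatography; wild-type and Cys-to-Ala variant treated with increasing alkyne quinone-epoxide probe (0–100 μM) for 1 h. Then Cu-catalysed click reaction with rhodamine-azide, SDS-PAGE resolution, and in-gel fluorescence visualisation of probe labelling.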

Escherichia coli [11] = experiment: Binding affinity to membrane protein in Escherichia coli ATCC 25922 cells after 1 hr by Rhodamine azide fluorescence dependent gel-based ABPP assay; type: functional, organism-based
Staphylococcus aureus [12] = experiment: Binding affinity to Staphylococcus aureus ATCC 29213 C-terminal His6-tagged MarR_12840 (Cys61 residue) expressed in Escherichia coli BL21(DE3) cells up to 100 uM incubated for 1 hr by Rhodamine azide fluorescence dependent gel-based ABPP assay
How it was run: (§3)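 Recombinant His-tagged MarR proteins were purified from E. coli by Ni-NTA, as wild type and as Cys→Ala variants (C61A MarR_12840; C12A MarR_05815). Proteins were labelled with probe at 0–100 μM for 1 h, then click with rhodamine-azide and SDS-PAGE fluorescence read-out.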

Staphylococcus aureus [13] = experiment: Binding affinity to Staphylococcus aureus ATCC 29213 C-terminal His6-tagged MarR_05815 (Cys12 residue) expressed in Escherichia coli BL21(DE3) cells up to 100 uM incubated for 1 hr by Rhodamine azide fluorescence dependent gel-based ABPP assay; how it was run: as §3
Staphylococcus aureus [14] = experiment: Binding affinity to Staphylococcus aureus ATCC 29213 C-terminal His6-tagged MarR_12840 C61A mutant expressed in Escherichia coli BL21(DE3) cells up to 100 uM incubated for 1 hr by Rhodamine azide fluorescence dependent gel-based ABPP assay; how it was run: as §2
[15] = L-cysteine reactivity in pH 7.4 phosphate buffer assessed as compound remaining at 100 uM incubated for 1 hr by HPLC analysis
Staphylococcus aureus [16] = experiment: Antibacterial activity against vancomycin-resistant Staphylococcus aureus HIP14300 after 16 to 18 hrs by CLSI M07-A10 protocol based dilution method; type: functional
Staphylococcus aureus [17] = experiment: Antibacterial activity against vancomycin-resistant Staphylococcus aureus HIP11714 after 16 to 18 hrs by CLSI M07-A10 protocol based dilution method; type: functional
Staphylococcus aureus [18] = experiment: Antibacterial activity against vancomycin-resistant Staphylococcus aureus SA-HIP-15178 after 16 to 18 hrs by CLSI M07-A10 protocol based dilution method; type: functional
Staphylococcus aureus [19] = experiment: Antibacterial activity against vancomycin-resistant Staphylococcus aureus SA-HIP-11983 after 16 to 18 hrs by CLSI M07-A10 protocol based dilution method; type: functional
Staphylococcus aureus [20] = experiment: Antibacterial activity against vancomycin-resistant Staphylococcus aureus AIS100050 after 16 to 18 hrs by CLSI M07-A10 protocol based dilution method; type: functional
Staphylococcus aureus [21] = experiment: Antibacterial activity against vancomycin-resistant Staphylococcus aureus 1002434 after 16 to 18 hrs by CLSI M07-A10 protocol based dilution method; type: functional
Staphylococcus aureus [22] = experiment: Antibacterial activity against vancomycin-resistant Staphylococcus aureus SA-HIP-14300 after 16 to 18 hrs by CLSI M07-A10 protocol based dilution method; type: functional
Staphylococcus aureus [23] = experiment: Antibacterial activity against vancomycin-resistant Staphylococcus aureus SA-71080 after 16 to 18 hrs by CLSI M07-A10 protocol based dilution method; type: functional
Staphylococcus aureus [24] = experiment: Bactericidal activity against vancomycin-resistant Staphylococcus aureus HIP11714 at 10 times MIC measured up to 24 hrs by time kill assay; type: functional, organism-based
[25] = Selectivity index, ratio of CC50 for African green monkey Vero cells to MIC90 for Staphylococcus aureus ATCC 29213; type: toxicity; details: read-out: Selectivity Index
Staphylococcus aureus [26] = experiment: Bactericidal activity against Staphylococcus aureus ATCC 29213 at 1 to 10 times MIC preincubated up to 24 hrs under shaking condition followed by bacterial plating on Tryptic Soy agar and measured after 18 to 20 hrs by time kill assay; type: functional, organism-based
[27] = L-cysteine reactivity in pH 7.4 phosphate buffer assessed as pseudo first order rate constant at 100 uM measured at 10 mins time interval up to 60 mins by HPLC analysis

For `C#CCCCn1c2ccccc2c2ccc3c(c21)C(=O)C1OC1C3=O` (centres undefined), the Activity (Staphylococcus aureus [1]) was “Active”, the MIC (Staphylococcus aureus [2]) was 1 µg/mL (≈ 3.04 µM) and the Activity (Escherichia coli [3]) was “Active”. The Activity (Staphylococcus aureus [4]) was “Active”, the Activity [5] was “Active” and the Activity (Escherichia coli [6]) was “Active”. The Activity (Escherichia coli [7]) was “inactive”, the Activity (Staphylococcus aureus [8]) was “Dose-dependent effect” and the Activity (Staphylococcus aureus [9]) was “inactive”. For the same compound, the Activity (Staphylococcus aureus [10]) was “inactive”, the Activity (Escherichia coli [11]) was “inactive” and the Activity (Staphylococcus aureus [12]) was “Dose-dependent effect”. For the same compound, the Activity (Staphylococcus aureus [13]) was “Dose-dependent effect” and the Activity (Staphylococcus aureus [14]) was “inactive”.
In the case of `O=C1c2ccc3c4ccccc4n(-c4ccccc4)c3c2C(=O)C2OC12` (centres undefined), the MIC (Staphylococcus aureus [2]) is reported as 2 µg/mL (≈ 5.89 µM) and the Activity [15] is reported as 57%.
In the case of `CCc1cc2c3ccccc3n(C(C)C)c2c2c1C(=O)C1OC1C2=O` (centres undefined), the MIC (Staphylococcus aureus [2]) is reported as 64 µg/mL (≈ 192 µM) and the Activity [15] is reported as 88%.
For `C#CCCCn1c2ccccc2c2ccc3c(c21)C(=O)C1OC1(c1ccccc1)C3=O` (centres undefined), the Activity (Staphylococcus aureus [1]) was “Active”, the MIC (Staphylococcus aureus [2]) was over 64 µg/mL and the Activity (Staphylococcus aureus [4]) was “Active”. For the same compound, the Activity [5] was “Active” and the Activity (Staphylococcus aureus [8]) was “inactive”.
`COc1ccc(C23OC2C(=O)c2c(ccc4c5ccccc5n(C(C)C)c24)C3=O)cc1` (centres undefined) gave an MIC (Staphylococcus aureus [2]) of over 64 µg/mL.
Work on `CC(C)n1c2ccccc2c2ccc3c(c21)C(=O)C1(c2ccc(Br)cc2)OC1C3=O` (centres undefined) yielded an MIC (Staphylococcus aureus [2]) of 1 µg/mL (≈ 2.17 µM).
`Cc1cc2c3ccccc3n(C(C)C)c2c2c1C(=O)C1OC1C2=O` (centres undefined) showed an MIC (Staphylococcus aureus [2]) of 4 µg/mL (≈ 12.5 µM) and an Activity [15] of 84%.
For `Cc1cc2c([nH]c3ccccc32)c2c1C(=O)C1OC1C2=O` (centres undefined), the MIC (Staphylococcus aureus [2]) was over 16 µg/mL and the Activity [15] was 86%.
`CCn1c2ccccc2c2ccc3c(c21)C(=O)C1OC1C3=O` (centres undefined) gave an MIC (Staphylococcus aureus [2]) of 2 µg/mL (≈ 6.87 µM) and an Activity [15] of 33%.
Work on `O=C1c2ccc3c([nH]c4ccccc43)c2C(=O)C2OC12` (centres undefined) yielded an MIC (Staphylococcus aureus [2]) of 4 µg/mL (≈ 15.2 µM) and an Activity [15] of 33%.
With `CN[C@H](CC(C)C)C(=O)N[C@H]1C(=O)N[C@@H](CC(N)=O)C(=O)N[C@H]2C(=O)N[C@H]3C(=O)N[C@H](C(=O)N[C@H](C(=O)O)c4cc(O)cc(O)c4-c4cc3ccc4O)[C@H](O)c3ccc(c(Cl)c3)Oc3cc2cc(c3O[C@@H]2O[C@H](CO)[C@@H](O)[C@H](O)[C@H]2O[C@H]2C[C@](C)(N)[C@H](O)[C@H](C)O2)Oc2ccc(cc2Cl)[C@H]1O` [VANCOMYCIN] the MIC (Staphylococcus aureus [16]) was over 64 µg/mL, the MIC (Staphylococcus aureus [17]) was over 64 µg/mL and the MIC (Staphylococcus aureus [18]) was 32 to 64 µg/mL (≈ 22.1 to 44.2 µM). For the same compound, the MIC (Staphylococcus aureus [19]) was 32 to 64 µg/mL (≈ 22.1 to 44.2 µM), the MIC (Staphylococcus aureus [20]) was 32 to 64 µg/mL (≈ 22.1 to 44.2 µM) and the MIC (Staphylococcus aureus [21]) was over 64 µg/mL. For the same compound, the MIC (Staphylococcus aureus [22]) was over 64 µg/mL and the MIC (Staphylococcus aureus [23]) was 32 to 64 µg/mL (≈ 22.1 to 44.2 µM).
With `CCCCCCCCCC(=O)N[C@@H](Cc1c[nH]c2ccccc12)C(=O)N[C@@H](CC(N)=O)C(=O)N[C@@H](CC(=O)O)C(=O)N[C@@H]1C(=O)NCC(=O)N[C@@H](CCCN)C(=O)N[C@H](CC(=O)O)C(=O)N[C@H](C)C(=O)N[C@@H](CC(=O)O)C(=O)NCC(=O)N[C@H](CO)C(=O)N[C@@H]([C@@H](C)CC(=O)O)C(=O)N[C@@H](CC(=O)c2ccccc2N)C(=O)O[C@@H]1C` the Activity (Staphylococcus aureus [24]) was “Active”.
`Cn1c2ccccc2c2ccc3c(c21)C(=O)C1OC1C3=O` (centres undefined) gave an MIC (Staphylococcus aureus [2]) of 4 µg/mL (≈ 14.4 µM) and an Activity [15] of 27%.
For `CC(C)n1c2ccccc2c2ccc3c(c21)C(=O)C1OC1(c1ccc(Br)cc1)C3=O` (centres undefined), the MIC (Staphylococcus aureus [2]) was over 64 µg/mL.
For `CC(C)n1c2ccccc2c2ccc3c(c21)C(=O)C1(c2ccccc2)OC1C3=O` (centres undefined), the MIC (Staphylococcus aureus [2]) was 0.0625 µg/mL (≈ 0.164 µM), the selectivity ratio [25] was over 200 and the Activity (Staphylococcus aureus [26]) was “Active”.
With `COc1ccc(C23OC2C(=O)c2ccc4c5ccccc5n(C(C)C)c4c2C3=O)cc1` (centres undefined) the MIC (Staphylococcus aureus [2]) was 0.5 µg/mL (≈ 1.22 µM).
Compound `CCn1c2ccccc2c2cc(C)c3c(c21)C(=O)C1OC1C3=O` (centres undefined) has an MIC (Staphylococcus aureus [2]) of 2 µg/mL (≈ 6.55 µM) and an Activity [15] of 93%.
For `CC(C)n1c2ccccc2c2ccc3c(c21)C(=O)C1OC1(c1ccccc1)C3=O` (centres undefined), the MIC (Staphylococcus aureus [2]) was over 64 µg/mL, the Activity [5] was “Active” and the K [27] was 0.78 ×10⁻² /min.
